One compound from ChEMBL document CHEMBL1147041, “Modulation of human neural stem cell differentiation in Alzheimer (APP23) transgenic mice by phenserine” (2007) can be followed below.

Calls of active or inactive are those of the source. The calls are words filed in the database; no cut-off is given here.

Assay [1] in a line: Effect on neuronal differentiation of human neural stem cells transplanted in wild type mouse hippocampus CA1 region assessed as increase of beta-3 tubulin+/BrdU+ count at 25 mg/kg/day, ip for 14 days. The conditions noted are these: route intraperitoneal. It counts as functional, Neural stem cell. The gist of the method: (§1)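 Mice received daily i.p. drug or saline for 14 days. BrdU-labelled (3 µM, 48 h) fetal human neural stem cells, ≈105 cells, were then injected into the right lateral ventricle with no immunosuppression. Daily injections resumed for 1 week after a 2-day recovery. At 6 weeks, 20 µm coronal sections from paraformaldehyde-perfused brains were double-stained for BrdU plus GFAP or β-III tubulin. Cells were counted bilaterally at ×400 on 4–6 sections per mouse, n = 6–7 per group, and compared by ANOVA.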

Assay [2] in a line: Effect on neuronal differentiation of human neural stem cells transplanted in APP23 transgenic mouse motor cortex region assessed as increase of beta-3 tubulin+/BrdU+ count at 25 mg/kg/day, ip for 14 days. It counts as functional, Neural stem cell. To be noted: route intraperitoneal. In a few lines:
as §1

For assay [3], the system named is Mus musculus. The experiment in a line: Decrease in amyloid precursor protein expression in APP23 transgenic mouse cerebral cortices at 25 mg/kg/day, ip for 14 days by Western blot relative to control. It counts as functional, organism-based. (In general: Immunoblotting shows a protein as a band on a membrane.)
A short description of assay [4]: Effect on glial differentiation of human neural stem cells transplanted in APP23 transgenic mouse hippocampus assessed as reduction of GFAP+/BrdU+ count at 25 mg/kg/day, ip for 14 days by fluorescent immunohistochemistry. The conditions noted are these: route intraperitoneal. The assay is classed as functional, Neural stem cell. On the set-up: scale not given: the % may be the effect or the level left. The gist of the method: as §1

Assay [5] has as its system Mus musculus. As to the kind of experiment: Decrease in amyloid precursor protein expression in APP23 transgenic mouse hippocampus at 25 mg/kg/day, ip for 14 days by Western blot relative to control. It counts as functional. Further details: scale not given: the % may be the effect or the level left. The conditions noted are these: route intraperitoneal.
Assay [6] is described as follows: Effect on neuronal differentiation of human neural stem cells transplanted in APP23 transgenic mouse somatosensory region assessed as increase of beta-3 tubulin+/BrdU+ count at 25 mg/kg/day, ip for 14 days. It counts as functional, Neural stem cell. To be noted: route intraperitoneal. The gist of the method: as §1
A short description of assay [7]: Effect on neuronal differentiation of human neural stem cells transplanted in APP23 transgenic mouse hippocampus CA1 region assessed as increase of beta-3 tubulin+/BrdU+ count at 25 mg/kg/day, ip for 14 days. The assay is classed as functional, Neural stem cell. To be noted: route intraperitoneal. In a few lines: as §1
Assay [8] concerns Mus musculus. As to the kind of experiment: Decrease in amyloid precursor protein expression in wild type mouse cerebral cortices at 25 mg/kg/day, ip for 14 days by Western blot relative to control. The assay is classed as functional, organism-based.
A short description of assay [9]: Effect on neuronal differentiation of human neural stem cells transplanted in APP23 transgenic mouse hippocampus CA2 region assessed as increase of beta-3 tubulin+/BrdU+ count at 25 mg/kg/day, ip for 14 days. The assay is classed as functional, Neural stem cell. The conditions noted are these: route intraperitoneal. The gist of the method: as §1
Assay [10] deals with Mus musculus. The experiment in a line: Decrease in glial fibrillary acidic protein expression in APP23 transgenic mouse hippocampus at 25 mg/kg/day, ip for 14 days by Western blot relative to control. It counts as functional. On the set-up: scale not given: the % may be the effect or the level left. To be noted: route intraperitoneal.

On to `CN1CC[C@]2(C)c3cc(OC(=O)Nc4ccccc4)ccc3N(C)C12` (stereo not given in full), for which the Activity in assay [1] was determined as 40%; in assay [2] it was 32%; in [4], 28%; in the assay on Mus musculus [5], 38%; in assay [6], 32%; in assay [7], 32%. For the same compound, the values for the Activity (in [9]; with Mus musculus [10]) were 32% and 36%, respectively. Further, the result in the assay with Mus musculus [3] and in the assay with Mus musculus [8] was Active.
